ABHD4 inh: ABHD4 inhibitors, primary screen, biochemical, fluorescence polarization, mouse; inhibition, % at 8.92 µM; AID 720543, 2013; (Lyso)-N-acylphosphatidylethanolamine lipase (Mus musculus), Q8VD66; 370,000 compounds, 0.54% hits; purified mABHD4, FP-Rh probe fluorescence polarization;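 active means inhibition exceeding the mean over every tested compound plus 3 SD, cut at about 30% in these data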
Target sequence (Q8VD66 whole entry, looked up): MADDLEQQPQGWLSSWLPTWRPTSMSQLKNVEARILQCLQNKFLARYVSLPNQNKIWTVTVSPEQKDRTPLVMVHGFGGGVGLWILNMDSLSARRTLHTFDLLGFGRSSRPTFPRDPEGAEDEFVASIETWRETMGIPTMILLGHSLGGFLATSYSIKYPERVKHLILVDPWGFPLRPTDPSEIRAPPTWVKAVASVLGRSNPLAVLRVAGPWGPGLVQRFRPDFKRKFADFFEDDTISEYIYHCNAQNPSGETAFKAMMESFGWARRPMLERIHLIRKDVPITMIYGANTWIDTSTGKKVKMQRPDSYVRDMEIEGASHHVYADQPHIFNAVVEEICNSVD
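assay system = mABHD4 protein | compound dosing = single nominal dose of 8.92 µM, 0.89% DMSO final | read-out basis = percent inhibition of probe binding, normalized to plate controls | schedule = Enzyme–compound pre-incubation 45 min, then probe 60 min, both 25 °C | detection = fluorescence polarization, excitation 525 nm, emission 598 nm, BODIPY TMR filters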
SIAE inh: human SIAE inhibitors, primary screen, biochemical, fluorescence polarization, FP-Rh probe, 1536-well HTS; Sialate O-acetylesterase (Homo sapiens), Q9HAT2; SIAE FP-Rh probe binding; inhibition, % at 9.66 µM; 370,000 compounds, 0.69% hits;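 active means inhibition above a cutoff: mean of compounds within the control limits plus 3 SD of those, cut at about 17% in these data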
TCR CD3 inh: inhibitors of human TCR-CD3 interaction, primary screen, biochemical, fluorescence, TAMRA-labeled TCR probe; T-cell receptor (TCR); inhibition, % at 9.4 µM; 360,000 compounds, 0.37% hits; in the data active means inhibition above about 19%;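 further: recombinant mutant TCR 2C K166C tagged with TAMRA read by polarization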
PRMT1 inh: PRMT1 methyltransferase inhibitors, primary screen, biochemical, fluorescence polarization | Protein arginine N-methyltransferase 1 (Homo sapiens), Q99873 | recombinant PRMT1, activity-based probe fluorescence polarization | inhibition, % at 2.79 µM | 370,000 compounds, 1.3% hits | AID 652257, 2013;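 active means inhibition above about 21% made by adding two undisclosed values, limit read from the data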
HTRA1 inhibitor: HTRA1 serine protease inhibitors, primary screen, biochemical, fluorescence polarization, HTS | Q92743 | recombinant HTRA1, FP-rhodamine activity-based probe | inhibition, % at 5.96 µM | 340,000 compounds, 0.5% hits; in the data active means inhibition above about 36%
PRMT1 confirm: PRMT1 methyltransferase inhibitors, confirmation, biochemical, fluorescence polarization, triplicate. shares compounds with PRMT1 inh. recombinant His-PRMT1, activity-based probe fluorescence polarization. inhibition, % at 2.79 µM. 3,300 compounds, 42% hits;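 active means mean inhibition across replicates above the hit cutoff derived for the earlier primary screen, cut at about 22% in these data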
Hits are given with their value. Compounds with a hit are over-represented: about 2.5% of the library has one in this group of screens.

For CCOc1ccc(OCC(O)CNC2CCN(Cc3ccccc3)CC2)cc1 (stereo unspecified) the results were ABHD4 inh inactive, SIAE inh inactive, TCR CD3 inh inactive, PRMT1 inh inactive and HTRA1 inhibitor inactive.
For COc1cccc(C=NNC(=O)c2ccncc2)c1O the results were ABHD4 inh inactive, SIAE inh inactive, TCR CD3 inh inactive, PRMT1 inh inactive and HTRA1 inhibitor inactive.
For Cc1cc(NC(=O)C2CCN(C(=O)c3ccco3)CC2)ccc1Br the results were ABHD4 inh inactive, SIAE inh inactive, TCR CD3 inh inactive, PRMT1 inh inactive and HTRA1 inhibitor inactive.
`COc1ccc(OC)c(-n2c(=S)[nH]c3c(sc(=S)n3-c3ccccc3)c2=O)c1` gave ABHD4 inh inactive, SIAE inh inactive, TCR CD3 inh inactive, PRMT1 inh 65.4, HTRA1 inhibitor inactive and PRMT1 confirm inactive.
For COc1ccc(CCNC(=O)CC2SC(=NCc3ccccc3)NC2=O)cc1 (stereo unspecified) the results were ABHD4 inh inactive, SIAE inh inactive, TCR CD3 inh inactive, PRMT1 inh inactive and HTRA1 inhibitor inactive.
`O=C(O)c1ccccc1SC1CC(=O)N(c2ccc3c(c2)OCO3)C1=O` (stereo unspecified) gave ABHD4 inh inactive, SIAE inh inactive, TCR CD3 inh inactive, PRMT1 inh 56, HTRA1 inhibitor inactive and PRMT1 confirm 30.
For COCCCN(C(=O)c1cc(-c2ccco2)nc2ccccc12)c1c(N)n(Cc2ccccc2)c(=O)[nH]c1=O the results were ABHD4 inh inactive, SIAE inh inactive, TCR CD3 inh inactive, PRMT1 inh 47.2, HTRA1 inhibitor inactive and PRMT1 confirm inactive.
`CC(=O)Nc1c(O)c2ccccc2[nH]c1=O` gave ABHD4 inh inactive, SIAE inh inactive, TCR CD3 inh inactive, PRMT1 inh 36, HTRA1 inhibitor inactive and PRMT1 confirm inactive.
`COC(=O)c1ccccc1S(=O)(=O)N(Cc1ccco1)Cc1cc2cc(OC)ccc2[nH]c1=O` gave ABHD4 inh inactive, SIAE inh inactive, TCR CD3 inh inactive, PRMT1 inh 30, HTRA1 inhibitor inactive and PRMT1 confirm inactive.
Screening Cc1cc(C)c(S(=O)(=O)N(C)CC(=O)NC2CCCC2)c(C)c1 returned ABHD4 inh inactive, SIAE inh inactive, TCR CD3 inh inactive, PRMT1 inh inactive and HTRA1 inhibitor inactive.
For NS(=O)(=O)c1ccc(CCNC2CC(=O)N(Cc3ccccc3)C2=O)cc1 (stereo unspecified) the results were ABHD4 inh inactive, SIAE inh inactive, TCR CD3 inh inactive, PRMT1 inh 63, HTRA1 inhibitor inactive and PRMT1 confirm inactive.
Screening COc1cccc(/C=C2\SC(=O)N(CCC(=O)N3CCC(C(=O)O)CC3)C2=O)c1 returned ABHD4 inh inactive, SIAE inh inactive, TCR CD3 inh inactive, PRMT1 inh 30, HTRA1 inhibitor inactive and PRMT1 confirm inactive.
CCCn1c(N)c(N(CCOC)C(=O)c2cc(-c3ccco3)nc3ccccc23)c(=O)[nH]c1=O was read as ABHD4 inh inactive, SIAE inh inactive, TCR CD3 inh inactive, PRMT1 inh inactive and HTRA1 inhibitor inactive.
`CC(C)=C(NC(=O)c1ccccc1)C(=O)Nc1cccc(C)c1` gave ABHD4 inh inactive, SIAE inh inactive, TCR CD3 inh inactive, PRMT1 inh inactive and HTRA1 inhibitor inactive.
`CC(=O)OCC1=C(C(=O)O)N2C(=O)C(NC(=O)c3ccc(COc4ccc(Cl)cc4)o3)C2SC1` (stereo unspecified) gave ABHD4 inh inactive, SIAE inh inactive, TCR CD3 inh inactive, PRMT1 inh 36, HTRA1 inhibitor inactive and PRMT1 confirm inactive.
For COc1ccc(C2CC(=O)N3CN(c4ccc(C)c(Cl)c4)CSC3=C2C#N)cc1OC (stereo unspecified) the results were ABHD4 inh inactive, SIAE inh inactive, TCR CD3 inh inactive, PRMT1 inh 41.0, HTRA1 inhibitor inactive and PRMT1 confirm 24.9.
`CCOc1ccc(NC(=O)Cn2sc3nc(C)cc(C)c3c2=O)cc1` gave HTRA1 inhibitor inactive.
Screening CN1CCN(C(c2ccc(C(F)(F)F)cc2)c2ccc3cccnc3c2O)CC1 (stereo unspecified) returned ABHD4 inh inactive, SIAE inh inactive, TCR CD3 inh inactive and PRMT1 inh inactive.
`Cc1nc2nc(SCc3ccccc3)[nH]n2c(=O)c1CCC(C)C` gave ABHD4 inh inactive, SIAE inh inactive, TCR CD3 inh inactive, PRMT1 inh inactive and HTRA1 inhibitor inactive.
`CCOc1ccc(N2C(=O)CC(NCCc3ccc(S(N)(=O)=O)cc3)C2=O)cc1` (stereo unspecified) gave ABHD4 inh inactive, SIAE inh inactive, TCR CD3 inh inactive, PRMT1 inh 53, HTRA1 inhibitor inactive and PRMT1 confirm inactive.
Screening O=C(CSc1nccc(=O)[nH]1)Nc1ccc(F)c(Cl)c1 returned ABHD4 inh inactive, SIAE inh inactive, TCR CD3 inh inactive, PRMT1 inh 42, HTRA1 inhibitor inactive and PRMT1 confirm 30.
For COc1cc2cc(CN(Cc3nnnn3Cc3ccco3)C3CCCCC3)c(=O)[nH]c2cc1OC the results were ABHD4 inh inactive, SIAE inh inactive, TCR CD3 inh inactive, PRMT1 inh 29, HTRA1 inhibitor inactive and PRMT1 confirm inactive.
CC[n+]1c(C)sc2c3ccsc3ccc21 was read as ABHD4 inh inactive, SIAE inh inactive, TCR CD3 inh inactive, PRMT1 inh 38, HTRA1 inhibitor inactive and PRMT1 confirm 64.
CCOc1ccc(S(=O)(=O)N2CCOCC2)cc1NC(=O)CSCC(=O)Nc1ccc(OC)cc1 was read as ABHD4 inh inactive, SIAE inh inactive, TCR CD3 inh inactive, PRMT1 inh inactive and HTRA1 inhibitor inactive.
`C#CCN1C(=O)S/C(=C/C=C/c2ccc(N(C)C)cc2)C1=O` gave ABHD4 inh inactive, SIAE inh inactive, TCR CD3 inh inactive, PRMT1 inh inactive and HTRA1 inhibitor inactive.
Screening CCc1c(O)nc(SCC(=O)Nc2ccc(Cl)cc2)n(-c2ccccc2)c1=O returned ABHD4 inh inactive, SIAE inh inactive, TCR CD3 inh inactive, PRMT1 inh 38, HTRA1 inhibitor inactive and PRMT1 confirm 35.
`CC1CC(C)CN(C(=O)c2nn(C)c3c2CSc2ccccc2-3)C1` (stereo unspecified) gave ABHD4 inh inactive, SIAE inh inactive, TCR CD3 inh inactive, PRMT1 inh inactive and HTRA1 inhibitor inactive.
For Cc1ccc(S(C)(=O)=N/C=C2\C(=O)c3sccc3N(C)S2(=O)=O)cc1 (stereo unspecified) the results were ABHD4 inh inactive, SIAE inh inactive, TCR CD3 inh inactive, PRMT1 inh inactive and HTRA1 inhibitor inactive.
Screening COc1cc(/C=N/n2cc(-c3ccccc3)[nH]c2=S)cc(OC)c1O returned ABHD4 inh inactive, SIAE inh inactive, TCR CD3 inh inactive, PRMT1 inh 47.3, HTRA1 inhibitor inactive and PRMT1 confirm 27.0.
